Data as given in ChEMBL document CHEMBL2176894, “Cyanobacterial peptides as a prototype for the design of potent β-secretase inhibitors and the development of selective chemical probes for other aspartic proteases” (J Med Chem, 2012).
pIC50: −log10 of the molar value. The source made the active and inactive calls. The rule behind the calls is not given here. Starred links: 1 amine or outer side, 2 acyl side, 3 side chain; linkers in the order of their positions; H or OH if unused. Non-standard residues stand in square brackets, D forms with d. Residues, ends and D or L forms follow the SMILES beside them. *: point of attachment. Ahppa(3S,4S) = O=C(C[C@H](O)[C@H](Cc1ccccc1)N[*:1])[*:2]; dNMeF = CN[C@H](Cc1ccccc1)C(=O)O; NMeQ = CN[C@@H](CCC(N)=O)C(=O)O; Cbz = O=C(OCc1ccccc1)*

Experiments:
[1] = biological target: T1, Gamma-secretase (Homo sapiens) (UniProt Q96BI3+Q9NZ42+Q8WW43+P49768+Q92542+P49810); experiment: Inhibition of gamma secretase expressed in human H4 cells expressing BRI-C99 fusion protein assessed as C99 fragment accumulation fragment at 100 nM incubated for 16 hrs in by immunoblot; format: cell-based
Procedure, shortened: (§1)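 H4 cells overexpressing Bri-C99 (400000/well) were kept in Opti-MEM with 1% serum and treated 16 h with test compound (10 μM), LY411575 (100 nM) or BACE1 inhibitor IV (1 μM). Cells were lysed in TBS/1% Triton X-100 and run on a 12% bis-tris gel. Blots were probed with CT-20 antibody for furin-generated C99 and read on an infrared imager.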

[2] = biological target: T1, Gamma-secretase (Homo sapiens); experiment: Inhibition of gamma secretase expressed in human H4 cells assessed as reduction in C83 levels at 10 uM incubated for 16 hrs by immunoblot; format: cell-based
[3] = biological target: T1, Gamma-secretase (Homo sapiens); experiment: Inhibition of gamma secretase expressed in human H4 cells assessed as reduction in CTF levels at 10 uM incubated for 16 hrs by immunoblot; format: cell-based
Cathepsin E = biological target: T2, Cathepsin E (Homo sapiens, UniProt P14091); experiment: Inhibition of cathepsin E by fluorescence assay
T2 sequence (P14091 whole entry): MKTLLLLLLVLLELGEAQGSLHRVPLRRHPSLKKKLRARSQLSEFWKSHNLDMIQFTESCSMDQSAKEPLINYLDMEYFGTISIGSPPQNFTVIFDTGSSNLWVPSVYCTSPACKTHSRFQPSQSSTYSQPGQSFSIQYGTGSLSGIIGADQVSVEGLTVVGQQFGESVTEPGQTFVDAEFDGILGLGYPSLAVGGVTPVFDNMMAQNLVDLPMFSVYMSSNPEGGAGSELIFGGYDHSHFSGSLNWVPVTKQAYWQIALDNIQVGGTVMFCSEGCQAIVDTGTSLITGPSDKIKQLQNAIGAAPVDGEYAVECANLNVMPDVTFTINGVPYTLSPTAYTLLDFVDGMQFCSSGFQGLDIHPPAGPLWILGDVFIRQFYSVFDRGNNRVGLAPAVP

Cathepsin D = Cathepsin D (Homo sapiens, UniProt P07339); experiment: Inhibition of cathepsin D by fluorescence assay
Beta-secretase 1 [4] = biological target: T3, Beta-secretase 1 (Homo sapiens, UniProt P56817); experiment: Inhibition of BACE1 by fluorescence assay
Beta-secretase 1 [5] = biological target: T3, Beta-secretase 1; conditions: H4, at 10 µM
[6] = biological target: T1, Gamma-secretase (Homo sapiens); experiment: Inhibition of gamma secretase expressed in human H4 cells expressing BRI-C99 fusion protein assessed as C99 fragment accumulation fragment at 10 uM incubated for 16 hrs in by immunoblot; format: cell-based; procedure, shortened: as §1
H4 = experiment: Inhibition of Alpha secretase expressed in human H4 cells assessed as reduction in C83 levels at 10 uM incubated for 16 hrs by immunoblot; format: cell-based
Procedure, shortened: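 H4 cells (3 × 10⁵/well) adhered 4−6 h in DMEM/10% FCS at 37 °C, then were switched to serum-free Ultraculture containing compound at 10 μM final for 16 h. Cells were lysed in NP40/deoxycholate buffer, and protein was equalized by BCA. Lysates were run on 10−20% tricine gels and immunoblotted with antibody to the APP C-terminal 20 residues (1:2000); C99 and C83 were imaged on an infrared system.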

Brain = experiment: Drug concentration in CF1 mouse brain at 30 mg/kg, ip measured 3 hrs post dose by HPLC-MS method relative to compound plasma concentration; format: ADME, organism-based; set-up: dose 30 mg/kg, route intraperitoneal
Procedure, shortened: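 CF-1 mice, 8 weeks old, 25−35 g, given 30 mg/kg i.p. in 5% DMSO/15% Solutol HS 15/10% EtOH/65% water; killed 3 h post-dose. Cerebellum and cortex homogenized in acetonitrile (1:10 w:v) containing internal standard, then re-extracted. Plasma was taken by cardiac puncture into K-EDTA. Levels were measured by HPLC-MS (MRM, negative ionization) and interpolated from a calibration curve.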

Chain of Cathepsin D (P07339 65-162 limits assumed): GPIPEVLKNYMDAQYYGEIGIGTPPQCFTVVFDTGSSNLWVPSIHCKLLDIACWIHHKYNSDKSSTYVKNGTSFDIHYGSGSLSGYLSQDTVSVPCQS
Chain of Cathepsin D (P07339 169-412 limits assumed): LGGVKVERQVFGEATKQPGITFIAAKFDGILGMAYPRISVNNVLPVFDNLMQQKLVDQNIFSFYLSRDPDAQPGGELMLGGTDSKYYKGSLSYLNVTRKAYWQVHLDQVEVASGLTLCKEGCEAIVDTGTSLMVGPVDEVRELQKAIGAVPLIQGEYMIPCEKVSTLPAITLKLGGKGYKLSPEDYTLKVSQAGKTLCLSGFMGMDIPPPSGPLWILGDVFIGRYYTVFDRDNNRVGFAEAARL
T3 sequence (P56817 whole entry): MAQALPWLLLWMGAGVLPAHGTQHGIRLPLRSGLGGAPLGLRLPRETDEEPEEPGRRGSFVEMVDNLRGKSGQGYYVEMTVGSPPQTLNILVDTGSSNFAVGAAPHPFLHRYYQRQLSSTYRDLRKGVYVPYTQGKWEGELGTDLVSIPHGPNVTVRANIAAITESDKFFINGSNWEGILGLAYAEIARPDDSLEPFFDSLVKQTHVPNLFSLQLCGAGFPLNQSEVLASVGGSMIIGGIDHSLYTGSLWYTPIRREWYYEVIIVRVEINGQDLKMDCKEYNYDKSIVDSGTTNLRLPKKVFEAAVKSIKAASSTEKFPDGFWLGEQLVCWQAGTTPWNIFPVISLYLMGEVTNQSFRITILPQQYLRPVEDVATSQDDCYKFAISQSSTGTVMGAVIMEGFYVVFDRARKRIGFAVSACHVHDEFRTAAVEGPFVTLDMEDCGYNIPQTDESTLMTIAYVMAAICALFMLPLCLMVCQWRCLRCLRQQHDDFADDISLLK

In the case of C[C@H](NC(=O)[C@@H](O)c1cc(F)cc(F)c1)C(=O)N[C@@H]1C(=O)N(C)c2ccccc2-c2ccccc21, the inhibition [1] was “Active”, the inhibition [2] was “Active” and the inhibition [3] was “Active”.
CC(C)C[C@H](NC(=O)C[C@H](O)[C@H](Cc1ccccc1)NC(=O)[C@H](CCC(N)=O)N(C)C(=O)[C@@H](NC(=O)[C@H](C)O)C(C)C)C(=O)N[C@@H](C)C(=O)N(C)[C@H](Cc1ccccc1)C(=O)NCc1ccccc1 gave a pIC50 (Cathepsin E) of 7.52, a pIC50 (Cathepsin D) of 7.68 and a pIC50 (Beta-secretase 1 [4]) of 6.91. For the same compound, the inhibition (Beta-secretase 1 [5]) was “Active”.
With COC(=O)[C@@H]1CCCN1C(=O)[C@@H](Cc1ccccc1)N(C)C(=O)[C@@H](C)NC(=O)[C@H](CC(C)C)NC(=O)C[C@H](O)[C@H](Cc1ccccc1)NC(=O)[C@H](CCC(N)=O)N(C)C(=O)[C@@H](NC(=O)[C@H](C)O)C(C)C the pIC50 (Cathepsin E) was 5.84.
In the case of COC(=O)[C@@H]1CCCN1C(=O)[C@@H](Cc1ccccc1)N(C)C(=O)[C@H](C)NC(=O)[C@H](CC(C)C)NC(=O)C[C@H](O)[C@H](Cc1ccccc1)NC(=O)[C@H](CCC(N)=O)N(C)C(=O)[C@@H](NC(=O)OCc1ccccc1)C(C)C (Cbz-V[NMeQ][Ahppa(3S,4S)]LA[dNMeF]P-OMe), the inhibition [6] was “inactive”, the pIC50 (Cathepsin E) was 9.14 and the pIC50 (Cathepsin D) was 10.11.
For COC(=O)[C@@H]1CCCN1C(=O)[C@@H](Cc1ccccc1)N(C)C(=O)[C@H](C)NC(=O)[C@H](CC(C)C)NC(=O)C[C@H](O)[C@H](Cc1ccccc1)NC(=O)[C@H](CCC(N)=O)N(C)C(=O)[C@@H](N)C(C)C, the inhibition [6] was “inactive”, the inhibition (H4) was “inactive” and the pIC50 (Cathepsin E) was 7.24. The pIC50 (Cathepsin D) was 7.76.
In the case of COC(=O)[C@@H](Cc1ccccc1)N(C)C(=O)[C@H](C)NC(=O)[C@H](CC(C)C)NC(=O)C[C@H](O)[C@H](Cc1ccccc1)NC(C)=O, the pIC50 (Cathepsin E) was 5.82, the pIC50 (Cathepsin D) was 6.39 and the pIC50 (Beta-secretase 1 [4]) was less than 5.00.
CC(C)C[C@H](NC(=O)C[C@H](O)[C@H](Cc1ccccc1)NC(=O)[C@H](CCC(N)=O)N(C)C(=O)[C@@H](NC(=O)[C@H](C)O)C(C)C)C(=O)N[C@@H](C)C(=O)N(C)[C@H](Cc1ccccc1)C(=O)NC(C)C showed a pIC50 (Cathepsin E) of 7.28, a pIC50 (Cathepsin D) of 6.60 and a pIC50 (Beta-secretase 1 [4]) of 6.78. For the same compound, the inhibition (Beta-secretase 1 [5]) was “Active”.
Work on COc1cccc(CNC[C@@H](O)[C@H](Cc2ccccc2)NC(=O)c2cc(C(=O)N[C@H](C)c3ccccc3)cc(N(C)S(C)(=O)=O)c2)c1 yielded a Drug uptake (Brain) of 10%.
With COC(=O)[C@@H]1CCCN1C(=O)[C@@H](Cc1ccccc1)N(C)C(=O)[C@H](C)NC(=O)[C@H](CC(C)C)NC(=O)C[C@H](O)[C@H](Cc1ccccc1)NC(=O)[C@H](CCC(N)=O)NC(C)=O the inhibition [6] was “inactive”, the pIC50 (Cathepsin E) was 7.11 and the pIC50 (Cathepsin D) was 8.11.
With CC(C)C[C@@H](C=O)NC(=O)[C@H](CC(C)C)NC(=O)[C@@H](NC(=O)OCc1ccccc1)C(C)C (Cbz-Val-Leu-Leu-aldehyde) the inhibition (Beta-secretase 1 [5]) was “Active”.
